Assay results of several laboratories.
Protocols differ between the studies behind these lines.
Target: Ephrin type-A receptor 5 (EPHA5, Homo sapiens, UniProt P54756)

CNC(=O)c1cc2c(Oc3ccc(NC(=O)C4(C(=O)Nc5ccc(F)cc5)CC4)cc3)ccnc2cc1OC
inhibition (enzyme activity, inhibitor, radiometric; 1 µM): 96%

Cc1ccc(NC(=O)c2ccc(C)c(C(F)(F)F)c2)cc1C#Cc1nn(C2CCC(O)CC2)c2ncnc(N)c12 (stereo not shown)
remaining signal (cell-free assay; 10 µM): -1%

Cc1ccc(Nc2nccc(N(C)c3ccc4c(C)n(C)nc4c3)n2)cc1S(N)(=O)=O
inhibition (enzyme activity, inhibitor; 0.3 µM): 6%

CCOCCn1cc(C(=O)Nc2ccc(-n3nc(-c4cccnc4)cc3C(F)(F)F)cn2)ccc1=O
remaining binding (cell-free assay, competition with immobilised ligand; 1 µM): 100%

COc1cc2c(N3CCN(C(=O)Nc4ccc(OC(C)C)cc4)CC3)ncnc2cc1OCCCN1CCCCC1
remaining signal (cell-free assay; 0.5 µM): 104%

COc1cc(-c2cn(C3CCc4c(F)cccc4N(CC(F)(F)F)C3=O)nn2)ccc1-n1cnc(C)c1 (stereo not shown)
remaining binding (cell-free assay, competition with immobilised ligand; 1 µM): 100%

CC(C)(C)c1nc(-c2cccc(NS(=O)(=O)c3c(F)cccc3F)c2F)c(-c2ccnc(N)n2)s1
remaining activity (enzyme activity, inhibitor, radiometric; 1 µM): 116%

CCCS(=O)(=O)Nc1ccc(F)c(C(=O)c2c[nH]c3ncc(-c4ccc(Cl)cc4)cc23)c1F
inhibition (enzyme activity, inhibitor; 1 µM): < 20%

CS(=O)(=O)NCC[C@H](NC(=O)c1cncc2c1cnn2-c1ccc(F)cc1)c1ccnc(S(C)(=O)=O)c1
remaining binding (cell-free assay, competition with immobilised ligand; 1 µM): 100%

C=CC(=O)Nc1cc(Nc2nccc(Nc3cc(Cl)c(F)cc3C(C)(C)O)n2)c(OC)cc1N1CC[C@@H](N(C)C)C1
inhibition (enzyme activity, inhibitor; 1 µM): 17%

CNC(=O)c1cc(Oc2ccc(NC(=O)Nc3ccc(Cl)c(C(F)(F)F)c3)cc2)ccn1
inhibition (enzyme activity, inhibitor; 10 µM): 92%

CCc1ccccc1C(=O)Nc1n[nH]c2c(C)c(F)c(C3C(C#N)=C(C)N(C)C(C)=C3C#N)cc12
remaining binding (cell-free assay, competition with immobilised ligand; 1 µM): 87%

COc1cc2ncnc(Nc3ccc(Oc4ccccc4)c(C)c3C)c2cc1OC
inhibition (enzyme activity, inhibitor; 1 µM): 1%

CN1CC(Oc2cnc(C#N)cc2-c2ccn3nc(NC(=O)C4CC4)cc3c2)C1
inhibition (enzyme activity, inhibitor; 1 µM): 10%

O=C(Nc1cnn(-c2csc(C(=O)NC3COC3)c2)c1)Nc1ccccc1Cl
remaining activity (enzyme activity, inhibitor; 5 µM): 96.9%

Oc1ccc(-c2nc(-c3ccncc3)c(-c3ccc(F)cc3)[nH]2)cc1
remaining signal (cell-free assay; 0.5 µM): 90.7%

Cc1cc(-n2nc(Cc3cc(F)cc(C(F)(F)F)c3)nc2C)ccc1C(N)=O
remaining binding (cell-free assay, competition with immobilised ligand; 1 µM): 100%

CCN(CC)CCNC(=O)c1c(C)[nH]c(/C=C2\C(=O)Nc3ccc(F)cc32)c1C
inhibition (enzyme activity, inhibitor; 0.3 µM): 7%

COc1cc(Cl)c(C(=O)N[C@@H](CN[C@H]2CC[C@@H](N)CC2)Cc2ccc(C#N)cc2)cc1-c1ccc(CN[C@H](C)c2ccc(C)cc2)o1
remaining activity (enzyme activity, inhibitor; 1 µM): 90%

CC/C(=N\NC(=O)NCc1cccc(O)c1)c1ccc(O)c(C)c1O
inhibition (enzyme activity, inhibitor; 0.1 µM): -3.3%

Cc1ccc(C(=O)Nc2ccc(CN3CCN(C)CC3)c(C(F)(F)F)c2)cc1C#Cc1cnc2cccnn12
remaining signal (cell-free assay; 23.5 nM): 31%

C[C@H](NC(=O)c1cnc2n1[C@](C)(Cc1ccc(C#N)cc1)C(=O)N2c1cc(Cl)c(F)c(Cl)c1)C(=O)NC1(c2ccccn2)CC1
remaining binding (cell-free assay, competition with immobilised ligand; 1 µM): 100%

C#Cc1cccc(Nc2ncnc3cc(OCCOC)c(OCCOC)cc23)c1
remaining signal (cell-free assay; 0.5 µM): 99.1%

C[C@@H]1CN(c2cc(-c3nn(C)c4ccc(OC5(C)CC5)cc34)ncn2)C[C@H](C)O1
remaining binding (cell-free assay, competition with immobilised ligand; 1 µM): 100%

COc1cc(-c2cc(-c3ccc(N4CCNCC4)cc3)cnc2C)cc(OC)c1OC
inhibition (enzyme activity, inhibitor; 0.1 µM): 5%
